The source made the active and inactive calls. The calls are words filed in the database; no cut-off is given here.
Key:
[1] = (§1) Drug level treated with (S,S,R,S,S,S,E)-N,N'-((6S,9S,12S,15S,18S,21S,24S,27S)-30-acetamido-1-amino-6-carbamoyl-9,12,15,18,21,24,27-heptakis(3-guanidinopropyl)-1-imino-8,11,14,17,20,23,26,29,37-nonaoxo-32,33-dithia-2,7,10,13,16,19,22,25,28,36-decaazadotetracontane-38,42-diyl)bis(2-((E)-1-((2S,4S)-4-((2R,4S,5S,6S)-4-amino-5-hydroxy-6-methyltetrahydro-2H-pyran-2-yloxy)-2,5,12-trihydroxy-7-methoxy-6,11-dioxo-1,2,3,4,6,11-hexahydrotetracen-2-yl)-2-hydroxyethylideneaminooxy)acetamide)decaacetate at 1 mM in presence of glutathione after 24 hrs by MALDI-TOF-mass spectroscopic analysis
Outline: (§2)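 Conjugate at 1 mM in DPBS pH 7.4 with 10 mM glutathione (tenfold excess), 37°C, shaking at 300 rpm. Disulfide reduction followed by HPLC at 480 nm over 24 h. Cleavage products identified by MALDI-TOF MS.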

[2] = Stability of the compound at pH 5 assessed as doxorubicin formation; format: physicochemical; details: buffer
MCF7 = experiment: Antiproliferative activity against human MCF7 cells after 72 hrs by CellTiter-Glo luminescent cell viability assay; format: functional, cell-based; details: MCF7, 72 h
[3] = Antiproliferative activity against human Kelly cells after 72 hrs by CellTiter-Glo luminescent cell viability assay; format: functional, cell-based
Outline: (§3)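 1×10^3 cells/well, allowed to attach 24 h, then exposed 72 h to 0.05-20 µM drug. Viability by ATP luminescence (CellTiter-Glo) relative to untreated controls with medium correction. IC50 read from log-concentration survival curves, independent triplicates. Kelly-WT and doxorubicin-selected Kelly-ADR (tenfold resistant) cultured in RPMI1640 with 10 % FCS, 2 mM glutamine and pen/strep at 37°C, 5 % CO2.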

[4] = Antiproliferative activity against human adriamycin-resistant Kelly cells after 72 hrs by CellTiter-Glo luminescent cell viability assay; format: functional, cell-based; outline: as §3
[5] = Potency index, ratio of doxorubicin IC50 to compound IC50 for human adriamycin-resistant Kelly cells; format: functional
[6] = Drug uptake in human Kelly cell membrane at 10 uM after 24 hrs by fluorescence confocal microscopic method; format: ADME, cell-based
Outline: (§4)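 Live Kelly-WT or Kelly-ADR cells (1×10^4/well) exposed to 10 µM drug for 24 or 72 h at 37°C, 5 % CO2. Imaged by confocal laser scanning microscopy with a 63× water objective. Red signal is anthracycline-associated fluorescence.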

[7] = Drug uptake in human Kelly cells at 10 uM after 24 hrs by fluorescence confocal microscopic method; format: ADME, cell-based; outline: as §4
[8] = Drug uptake in human adriamycin-resistant Kelly cells at 10 uM after 24 hrs by fluorescence confocal microscopic method; format: ADME, cell-based; outline: as §4
[9] = Drug uptake in human Kelly cells at 10 uM after 72 hrs by fluorescence confocal microscopic method; format: ADME, cell-based; outline: as §4
[10] = Drug uptake in cytosol of human Kelly cells at 10 uM after 72 hrs by fluorescence confocal microscopic method; format: ADME; outline: as §4
[11] = Drug uptake in nucleus of adriamycin-resistant human Kelly cells at 10 uM after 72 hrs by fluorescence confocal microscopic method; format: ADME; outline: as §4
[12] = Drug uptake in nucleus of human adriamycin-resistant Kelly cells at 10 uM after 72 hrs by DRAQ5-staining based fluorescence confocal microscopic method; format: ADME
Outline: (§5)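 Kelly-WT or Kelly-ADR cells exposed 72 h to 10 µM drug. Nuclei counterstained with 5 µM DRAQ5 for 5 min before live confocal imaging at 37°C, 5 % CO2. Nuclear localization scored by overlay (colocalization) with the DRAQ5 signal.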

[13] = Drug uptake in nucleus of human Kelly cells at 10 uM after 72 hrs by DRAQ5-staining based fluorescence confocal microscopic method; format: ADME; outline: as §5
[14] = Drug uptake in adriamycin-resistant human Kelly cell membranes at 10 uM after 72 hrs by fluorescence confocal microscopic method; format: ADME; outline: as §4
[15] = Binding affinity to Cy5-labelled-36 base pair double stranded DNA (unknown origin) measured under infrared laser light by microscale thermophoresis
Outline: (§6)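 Microscale thermophoresis: 50 nM Cy5-labeled DNA titrated with ligand in 50 mM Tris pH 6.5, 15 mM NaCl, 10 mM MgCl2, 0.05 % Tween 20. IR laser at 10 % intensity, starting from room temperature. Fluorescence signals fitted assuming 1:1 binding to give Ka/EC50.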

[16] = Binding affinity to Cy5-labelled-12 base pair double stranded DNA (unknown origin) measured under infrared laser light by microscale thermophoresis; outline: as §6
[17] = Drug uptake in nucleus of human adriamycin-resistant Kelly cells at 10 uM after 24 hrs by fluorescence confocal microscopic method; format: ADME; outline: as §4
[18] = Drug uptake in nucleus of human Kelly cells at 10 uM after 72 hrs by fluorescence confocal microscopic method; format: ADME; outline: as §4
[19] = Drug uptake in cytosol of adriamycin-resistant human Kelly cells at 10 uM after 72 hrs by fluorescence confocal microscopic method; format: ADME; outline: as §4
[20] = Potency index, ratio of doxorubicin Ka to compound Ka for binding affinity to Cy5-labelled-36 base pair double stranded DNA (unknown origin)
[21] = Potency index, ratio of doxorubicin EC50 to compound EC50 for binding affinity to Cy5-labelled-36 base pair double stranded DNA (unknown origin)
[22] = as §1, with “at 3” for “after 24”, “hrs post dose” for “hrs”; outline: as §2
[23] = as §1, with “at 1 min post dose” for “after 24 hrs”; outline: as §2

Question: Which Drug metabolism [1] does the source give for `COc1cccc2c1C(=O)c1c(O)c3c(c(O)c1C2=O)C[C@@](O)(/C(CO)=N/OCC(=O)NCCCC[C@H](NC(=O)CO/N=C(\CO)[C@]1(O)Cc2c(O)c4c(c(O)c2[C@@H](O[C@H]2C[C@H](N)[C@H](O)[C@H](C)O2)C1)C(=O)c1c(OC)cccc1C4=O)C(=O)NCCSSCCNC(=O)[C@H](CCCCNC(=O)CO/N=C(\CO)[C@]1(O)Cc2c(O)c4c(c(O)c2[C@@H](O[C@H]2C[C@H](N)[C@H](O)[C@H](C)O2)C1)C(=O)c1c(OC)cccc1C4=O)NC(=O)CO/N=C(\CO)[C@]1(O)Cc2c(O)c4c(c(O)c2[C@@H](O[C@H]2C[C@H](N)[C@H](O)[C@H](C)O2)C1)C(=O)c1c(OC)cccc1C4=O)C[C@@H]3O[C@H]1C[C@H](N)[C@H](O)[C@H](C)O1` here?
Answer: Metabolite detected

Question: Which Stability [2] does the source give for `CC(=O)O.CC(=O)O.CC(=O)O.CC(=O)O.CC(=O)O.CC(=O)O.CC(=O)O.CC(=O)O.CC(=O)O.CC(=O)O.COc1cccc2c1C(=O)c1c(O)c3c(c(O)c1C2=O)C[C@@](O)(/C(CO)=N/OCC(=O)NCCCC[C@H](NC(=O)CO/N=C(\CO)[C@]1(O)Cc2c(O)c4c(c(O)c2[C@@H](O[C@H]2C[C@H](N)[C@H](O)[C@H](C)O2)C1)C(=O)c1c(OC)cccc1C4=O)C(=O)NCCSSC[C@H](NC(C)=O)C(=O)N[C@@H](CCCNC(=N)N)C(=O)N[C@@H](CCCNC(=N)N)C(=O)N[C@@H](CCCNC(=N)N)C(=O)N[C@@H](CCCNC(=N)N)C(=O)N[C@@H](CCCNC(=N)N)C(=O)N[C@@H](CCCNC(=N)N)C(=O)N[C@@H](CCCNC(=N)N)C(=O)N[C@@H](CCCNC(=N)N)C(N)=O)C[C@@H]3O[C@H]1C[C@H](N)[C@H](O)[C@H](C)O1` here?
Answer: Stable

Question: And the IC50 (MCF7)?
Answer: 3660 nM

Question: And the IC50 [3]?
Answer: 2470 nM

Question: And the IC50 [4]?
Answer: 2760 nM

Question: And the “Ratio IC50” value [5]?
Answer: 3

Question: What about the Drug uptake [6] of the same compound?
Answer: Active

Question: What about the Drug uptake [7] of the same compound?
Answer: Active

Question: What about the Drug uptake [8] of the same compound?
Answer: Active

Question: What about the Drug uptake [9] of the same compound?
Answer: Active

Question: And the Drug uptake [10]?
Answer: Active

Question: What about the Drug uptake [11] of the same compound?
Answer: Active

Question: And the Drug uptake [12]?
Answer: Active

Question: What about the Drug uptake [13] of the same compound?
Answer: Active

Question: And the Drug uptake [14]?
Answer: Active

Question: Which EC50 [15] does the source give for `COc1cccc2c1C(=O)c1c(O)c3c(c(O)c1C2=O)C[C@@](O)(C(=O)CO)C[C@@H]3O[C@H]1C[C@H](N)[C@H](O)[C@H](C)O1` [DOXORUBICIN] here?
Answer: 1160 nM

Question: What about the Kd [15] of the same compound?
Answer: 1130 nM

Question: And the Activity [16]?
Answer: inactive

Question: And the IC50 [3]?
Answer: 180 nM

Question: What about the IC50 [4] of the same compound?
Answer: 6570 nM

Question: What about the Drug uptake [7] of the same compound?
Answer: Active

Question: And the Drug uptake [8]?
Answer: Active

Question: And the Drug uptake [17]?
Answer: Active

Question: What about the Drug uptake [9] of the same compound?
Answer: Active

Question: What about the Drug uptake [18] of the same compound?
Answer: Active

Question: And the Drug uptake [19]?
Answer: Not Active

Question: What about the Drug uptake [11] of the same compound?
Answer: Not Active

Question: Which IC50 (MCF7) does the source give for `CC(=O)N[C@@H](CS)C(=O)N[C@@H](CCCNC(=N)N)C(=O)N[C@@H](CCCNC(=N)N)C(=O)N[C@@H](CCCNC(=N)N)C(=O)N[C@@H](CCCNC(=N)N)C(=O)N[C@@H](CCCNC(=N)N)C(=O)N[C@@H](CCCNC(=N)N)C(=O)N[C@@H](CCCNC(=N)N)C(=O)N[C@@H](CCCNC(=N)N)C(N)=O` here?
Answer: ≥ 100000 nM

Question: And the IC50 [3]?
Answer: ≥ 100000 nM

Question: What about the IC50 [4] of the same compound?
Answer: ≥ 100000 nM

Question: What does the source list for `COc1cccc2c1C(=O)c1c(O)c3c(c(O)c1C2=O)C[C@@](O)(/C(CO)=N/OCC(=O)NCCCC[C@H](NC(=O)CO/N=C(\CO)[C@]1(O)Cc2c(O)c4c(c(O)c2[C@@H](O[C@H]2C[C@H](N)[C@H](O)[C@H](C)O2)C1)C(=O)c1c(OC)cccc1C4=O)C(=O)NCCSSc1ccccn1)C[C@@H]3O[C@H]1C[C@H](N)[C@H](O)[C@H](C)O1`?
Answer: EC50 [15]: 150 nM; Ka [15]: 7.9 ×10⁶ /M; Kd [15]: 126 nM; Activity [16]: inactive; Ratio [20]: 10; Ratio EC50 [21]: 10; IC50 (MCF7): 6730 nM; IC50 [3]: 1790 nM; IC50 [4]: 7330 nM

Question: With `COc1cccc2c1C(=O)c1c(O)c3c(c(O)c1C2=O)C[C@@](O)(/C(CO)=N/OCC(=O)NCCCC[C@H](NC(=O)CO/N=C(\CO)[C@]1(O)Cc2c(O)c4c(c(O)c2[C@@H](O[C@H]2C[C@H](N)[C@H](O)[C@H](C)O2)C1)C(=O)c1c(OC)cccc1C4=O)C(=O)NCCSSC[C@H](NC(=O)CC[C@@H](N)C(=O)O)C(=O)NCC(=O)O)C[C@@H]3O[C@H]1C[C@H](N)[C@H](O)[C@H](C)O1` as the compound, how does the Drug metabolism [22] read?
Answer: Metabolite detected

Question: For `COc1cccc2c1C(=O)c1c(O)c3c(c(O)c1C2=O)C[C@@](O)(/C(CO)=N/OCC(=O)NCCCC[C@H](NC(=O)CO/N=C(\CO)[C@]1(O)Cc2c(O)c4c(c(O)c2[C@@H](O[C@H]2C[C@H](N)[C@H](O)[C@H](C)O2)C1)C(=O)c1c(OC)cccc1C4=O)C(=O)NCCS)C[C@@H]3O[C@H]1C[C@H](N)[C@H](O)[C@H](C)O1`, which Drug metabolism [23] is on record?
Answer: Metabolite detected

From ChEMBL document CHEMBL4011584, “Overcoming drug resistance by cell-penetrating peptide-mediated delivery of a doxorubicin dimer with high DNA-binding affinity” (Eur J Med Chem, 2017)
